Activity data for seven compounds are collected here from ChEMBL document CHEMBL1151227, “Hyperjovinols A and B: Two new phloroglucinol derivatives from Hypericum jovis with antioxidant activity in cell cultures” (J Nat Prod, 2004).

Structures are written as SMILES.

Data set [1] has as its system Fibroblast. As to the kind of experiment: Inhibition of endogenous ROS production in human skin fibroblast assessed as DCF-fluorescence at 10 uM after 4 hrs by DCFH-DA assay relative to control. Details: scale not given: the % may be the effect or the level left.
The test system of data set [2] is Fibroblast. As to the kind of experiment: Inhibition of endogenous ROS production in human skin fibroblast assessed as DCF-fluorescence at 100 uM after 4 hrs by DCFH-DA assay relative to control. Also noted: scale not given: the % may be the effect or the level left.
The nature of data set [3]: Cytotoxicity against human skin fibroblasts assessed as cell viability by trypan blue exclusion assay relative to control. In kind it is cell-based. Conditions: fibroblast. An outline of the steps:
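Normal human skin fibroblasts (lab-derived) grown in MEM with 10% FBS to confluency, then exposed to compounds (diluted from DMSO into medium) for 4 h. Viability was judged against untreated cells by Trypan Blue exclusion, with microscopic inspection for cytotoxicity.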

For `CC(C)=CCC/C(C)=C/Cc1c(O)cc(O)c(C(=O)C(C)C)c1O`, the results for the Activity in data set [1], in data set [2] and in data set [3] were 79.4%, 50.8% and “Non-toxic”, respectively.
Turning to `Cc1c(C)c2c(c(C)c1O)CCC(C)(C(=O)O)O2` (stereo not given) [TROLOX], the results for the Activity in data set [1] and in data set [2] were 81.4% and 55.2%, respectively.
Turning to `CC(C)=CCC/C(C)=C/COc1cc(O)c(C(=O)C(C)C)c(O)c1`, the Activity in data set [1] was 92.2%; in data set [2], 61.5%; in data set [3] it was “Non-toxic”.
The like results for `CC(C)=CCCC1(C)CCc2c(cc(O)c(C(=O)C(C)C)c2O)O1` (stereo not given) were, in that order, 94.1%, 62.4% and “Non-toxic”.
The matching figures for `CC(C)C(=O)c1c(O)cc2c(c1O)C[C@@H]1C(C)(C)CCC[C@@]1(C)O2` [HYPERJOVINOL B]: 89.7%, 57.1% and “Non-toxic”.
The matching figures for `CC(C)=CCCC(C)(O)CCc1c(O)cc(O)c(C(=O)C(C)C)c1O` (stereo not given) [HYPERJOVINOL A]: 76.1%, 49.2% and “Non-toxic”.
As for `CC(C)=CCCC1(C)CCc2c(O)cc(O)c(C(=O)C(C)C)c2O1` (stereo not given), the Activity in data set [1] is on record as 81.5%; in data set [2], 73%; in data set [3] it was “Non-toxic”.
